Columns and labels:
[1] = Hydrophobicity, Log P of the compound; assay type: physicochemical; details: octanol/water
Method in brief: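 Observed logP (logPow) measured by HPLC on a C18 column. Mobile phase methanol/water 3:1 (v/v) at 1.0 mL/min, UV detection at 254 nm. Test and reference compounds dissolved in mobile phase for injection.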

[2] = species: Gallus gallus; assay: Antiangiogenic activity in chick embryo chorioallantoic membrane assessed as number of eggs showing 3 mm avascular zone at 5 ug; assay type: functional, tissue-based
Method in brief: (§1)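 Fertilized chicken eggs held at 37.6 °C, humidified, for 4 days; 3 mL albumin withdrawn and air sac displaced to drop the CAM, window capped, incubation at 39.0 °C. Next day a silicon ring placed on the 2–3 mm CAM and test solution applied dropwise at room temperature. Compounds in DMSO, vehicle control 0.05% DMSO in 1% methyl cellulose/0.9% NaCl. After 1 day incubator raised to 39.5 °C and eggs incubated 1 more day. Vessels then visualized by injecting fat emulsion (1 mL) into the CAM and scored for inhibition.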

[3] = species: Gallus gallus; assay: Antiangiogenic activity in chick embryo chorioallantoic membrane assessed as number of eggs showing 3 mm avascular zone at 1 ug; assay type: functional, tissue-based; method in brief: as §1
[4] = species: Gallus gallus; assay: Antiangiogenic activity in chick embryo chorioallantoic membrane assessed as number of eggs showing 3 mm avascular zone at 10 ug; assay type: functional, tissue-based; method in brief: as §1
[5] = species: Gallus gallus; assay: Antiangiogenic activity in chick embryo chorioallantoic membrane assessed as number of eggs showing 3 mm avascular zone at 2.5 ug; assay type: functional, tissue-based; method in brief: as §1
[6] = species: Gallus gallus; assay: Antiangiogenic activity in chick embryo chorioallantoic membrane assessed as number of eggs showing 3 mm avascular zone at 100 ug; assay type: functional, tissue-based; method in brief: as §1

SMILES	logP [1]	inhibition [2]	inhibition [3]	inhibition [4]	inhibition [5]	inhibition [6]
CC(=O)NC(CCc1ccc(C#CC#C[Si](C)(C)C)cc1)(COC(C)=O)COC(C)=O	4.97	–	–	–	–	–
C#CC#CC#Cc1ccc(CCC(N)(CO)CO)cc1	–	67%	40%	60%	67%	–
C#Cc1ccc(CCC(N)(CO)CO)cc1	–	17%	17%	42%	–	–
CCCCCCCCc1ccc(CCC(N)(CO)CO)cc1	–	–	40%	77%	–	100%
C#CC#Cc1ccc(CCC(N)(CO)CO)cc1	–	79%	35%	90%	71%	–
CC(=O)NC(CCc1ccc(C#CC#CC#C[Si](C)(C)C)cc1)(COC(C)=O)COC(C)=O	5.9	–	–	–	–	–
CO[C@@H]1[C@H](OC(=O)NC(=O)CCl)CC[C@]2(CO2)[C@H]1[C@@]1(C)O[C@@H]1CC=C(C)C	–	78%	50%	82%	–	–
CC(=O)NC(CCc1ccc(C#C[Si](C)(C)C)cc1)(COC(C)=O)COC(C)=O	4.07	–	–	–	–	–

From ChEMBL document CHEMBL1156619, “TX-2152: a conformationally rigid and electron-rich diyne analogue of FTY720 with in vivo antiangiogenic activity” (Bioorg Med Chem, 2008)
